The source made the active and inactive calls. The rule behind the calls is not given here.
Tests used:
[1] = tested on: HCT-116; test: Antitumor activity against human HCT116 cells xenografted in ip dosed nu/nu mouse assessed as tumor growth inhibition administered for 16 days; type: functional, organism-based
Method in brief: (§1)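 Female nu/nu mice, 3–5 weeks old; 1×10^6 HCT116 cells in saline injected sc in left rear flank; daily ip 0.1 or 0.25 mg/kg (2 or 5 μg/mouse) or DMSO vehicle, 16 days; n = 7 treated, 6 vehicle; caliper volumes daily (W²×L×0.5); tumours starting above 100 mm³ excluded.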

[2] = tested on: HCT-116; test: Metabolic stability in human HCT116 cells at 25 ug/ml up to 24 hrs by HPLC-MS analysis; type: ADME, cell-based; settings: hct-116, 24 h
Method in brief: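 HCT116 lysate diluted in 25 mM Tris-HCl pH 8.0 to 0.7 mg/mL protein, 100 μL; incubated with compound (10 μL of 25 μg/mL) 0.25 min to 24 h; ethyl acetate extraction with harmine; HPLC-MS (MRM); remaining amount from calibration curve.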

[3] = tested on: Liver; test: Metabolic stability in CD1 mouse liver microsomes assessed as compound remaining at 1 uM after 15 mins by HPLC-MS analysis in presence of NADPH; type: ADME; settings: 0.25 h
Method in brief: (§2)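 Pooled female CD1 mouse liver microsomes, 0.5 mg/mL protein final, in 100 mM phosphate pH 7.4 at 37 °C; compound 1 μM final, with or without NADPH-regenerating system; 3 min to 2 h; quenched with ethyl acetate, harmine internal standard; HPLC-MS (MRM); % remaining versus t0 peak-area ratio; triplicate.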

[4] = tested on: Liver; test: Metabolic stability in CD1 mouse liver microsomes assessed as compound remaining at 1 uM after 3 mins by HPLC-MS analysis in presence of NADPH; type: ADME; settings: 0.05 h; method in brief: as §2
[5] = tested on: Liver; test: Metabolic stability in CD1 mouse liver microsomes assessed as compound remaining at 1 uM after 30 mins by HPLC-MS analysis; type: ADME; settings: 0.5 h; method in brief: as §2
[6] = tested on: HCT-116; test: Downregulation of human MET protein expression in HCT116 cells up to 10 uM after 24 hrs by Western blotting analysis; type: functional, cell-based
Method in brief: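 HCT116 cells seeded 4×10^5/well, treated next day with a concentration series (solvent control 1% EtOH) for 24 h; whole-cell lysates, equal protein by BCA, 4–12% SDS-PAGE, PVDF transfer, anti-Met immunoblot with chemiluminescent detection.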

[7] = tested on: Liver; test: Metabolic stability in CD1 mouse liver microsomes assessed as compound remaining at 1 uM after 120 mins by HPLC-MS analysis in presence of NADPH; type: ADME; settings: 2 h; method in brief: as §2
[8] = Half life in CD1 mouse liver microsomes at 1 uM by HPLC-MS analysis in presence of NADPH; type: ADME
[9] = tested on: Liver; test: Metabolic stability in CD1 mouse liver microsomes assessed as compound remaining at 1 uM after 60 mins by HPLC-MS analysis; type: ADME; settings: 1 h; method in brief: as §2
[10] = tested on: Plasma; test: Metabolic stability in mouse plasma at 25 ug/ml up to 24 hrs by HPLC-MS analysis; type: ADME, cell-free
Method in brief: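 Compound (10 μL of 25 μg/mL) added to 100 μL mouse serum, incubated 0.25 min to 24 h; ethyl acetate plus harmine quench/extraction, dried, reconstituted in acetonitrile; HPLC-MS (MRM); remaining amount from calibration curve.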

[11] = biological target: T1, Vascular endothelial growth factor A, long form (Homo sapiens, UniProt P15692); test: Inhibition of VEGF-A production in human HCT116 cells after 12 hrs by alphaLISA assay; type: cell-based, HCT-116
T1 sequence (P15692 whole entry): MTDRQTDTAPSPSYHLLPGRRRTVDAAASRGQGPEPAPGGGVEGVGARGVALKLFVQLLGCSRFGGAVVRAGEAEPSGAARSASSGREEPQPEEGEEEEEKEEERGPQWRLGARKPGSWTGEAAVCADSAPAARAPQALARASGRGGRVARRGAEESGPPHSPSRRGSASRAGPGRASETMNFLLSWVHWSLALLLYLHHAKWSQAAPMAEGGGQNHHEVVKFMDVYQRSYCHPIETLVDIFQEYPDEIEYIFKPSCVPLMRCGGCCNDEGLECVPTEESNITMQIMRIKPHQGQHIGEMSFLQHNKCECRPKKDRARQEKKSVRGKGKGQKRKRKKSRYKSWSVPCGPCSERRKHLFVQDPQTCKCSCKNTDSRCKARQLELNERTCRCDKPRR

[12] = tested on: Liver; test: Metabolic stability in CD1 mouse liver microsomes assessed as compound remaining at 1 uM after 5 mins by HPLC-MS analysis in presence of NADPH; type: ADME; method in brief: as §2
[13] = tested on: Mus musculus; test: Toxicity in nu/nu mouse xenografted with human HCT116 cells assessed as body weight loss at 0.1 to 0.25 mg/kg, ip for 16 days; type: organism-based, HCT-116; design: dose 0.1-0.25 mg/kg, route intraperitoneal; settings: in vivo, 384 h
[14] = Half life in phosphate buffer at 25 ug/ml at pH 4.88 by HPLC-MS analysis; type: physicochemical
Method in brief: (§3)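 Compound (10 μL of 25 μg/mL) spiked into 100 μL of 100 mM phosphate buffer, pH 4.88 or pH 7.4, incubated 0.25 min to 24 h; ethyl acetate extraction with harmine internal standard; HPLC-MS (MRM); remaining amount from calibration curve.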

[15] = tested on: Liver; test: Metabolic stability in CD1 mouse liver microsomes assessed as compound remaining at 1 uM after 3 mins by HPLC-MS analysis; type: ADME; settings: 0.05 h; method in brief: as §2
[16] = tested on: Liver; test: Metabolic stability in CD1 mouse liver microsomes assessed as compound remaining at 1 uM after 5 mins by HPLC-MS analysis; type: ADME; method in brief: as §2
[17] = tested on: Liver; test: Metabolic stability in CD1 mouse liver microsomes assessed as compound remaining at 1 uM after 15 mins by HPLC-MS analysis; type: ADME; settings: 0.25 h; method in brief: as §2
[18] = tested on: Liver; test: Metabolic stability in CD1 mouse liver microsomes assessed as compound remaining at 1 uM after 60 mins by HPLC-MS analysis in presence of NADPH; type: ADME; settings: 1 h; method in brief: as §2
[19] = tested on: HCT-116; test: Antitumor activity against human HCT116 cells xenografted in nu/nu mouse assessed as tumor growth inhibition at 0.1 mg/kg, ip for 16 days relative to control; type: functional; settings: HCT-116, ip, 384 h, route intraperitoneal, read-out: TGI; method in brief: as §1
[20] = tested on: Liver; test: Metabolic stability in CD1 mouse liver microsomes assessed as compound remaining at 1 uM after 30 mins by HPLC-MS analysis in presence of NADPH; type: ADME; settings: 0.5 h; method in brief: as §2
[21] = tested on: HCT-116; test: Downregulation of VEGFR2 protein expression in human HCT116 cells xenografted in nu/nu mouse at 0.25 mg/kg, ip for 16 days by immunoblotting analysis; type: functional, organism-based; design: dose 0.25 mg/kg
Method in brief: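 Xenograft tumours harvested at the end of the daily ip efficacy study in nu/nu mice bearing sc HCT116 tumours were analysed by immunoblotting with anti-VEGFR2 antibody.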

[22] = tested on: Mus musculus; test: Toxicity in nu/nu mouse xenografted with human HCT116 cells assessed as abnormal behavior at 0.1 to 0.25 mg/kg, ip for 16 days; type: organism-based, HCT-116; design: dose 0.1-0.25 mg/kg, route intraperitoneal; settings: in vivo, 384 h
[23] = tested on: HCT-116; test: Antiproliferative activity against human HCT116 cells after 48 hrs by MTT assay; type: functional, cell-based; settings: HCT-116, 48 h
[24] = Half life in phosphate buffer at 25 ug/ml at pH 7.4 by HPLC-MS analysis; type: physicochemical; method in brief: as §3
[25] = tested on: Liver; test: Metabolic stability in CD1 mouse liver microsomes assessed as compound remaining at 1 uM after 120 mins by HPLC-MS analysis; type: ADME; settings: 2 h; method in brief: as §2

| SMILES | Stability [2] | Stability [3] | Stability [4] | Stability [5] | Activity [6] | Stability [7] | half-life at 1 µM [8] | Stability [9] | Stability [10] | IC50 [11] | Stability [12] | half-life at 25 ug/ml [14] | Stability [15] | Stability [16] | Stability [17] | Stability [18] | Stability [20] | IC50 [23] | half-life at 25 ug/ml [24] | Stability [25] | further results |
| --- | --- | --- | --- | --- | --- | --- | --- | --- | --- | --- | --- | --- | --- | --- | --- | --- | --- | --- | --- | --- | --- |
| CC[C@H](C)[C@H]1C(=O)N2CCC[C@H]2C(=O)O[C@H](C(C)(C)C)C[C@@H](C)C[C@H](O)C(C)(C)C2=N[C@@H](CCC(=O)N[C@@H](Cc3ccc(OC)cc3)C(=O)N(C)[C@@H](C)C(=O)N1C)CS2 | Stable | 8.28% | 37.2% | 74.75% | Active | 5.01% | < 5 min | 81.25% | Stable | 0.47 nM | 17.3% | > 1440 min | 74.1% | 77.45% | 63.45% | 3.55% | 4.83% | 1.99 nM | > 1440 min | 70.05% | TGI [1]: Dose-dependent effect; Activity [13]: Non-toxic; inhibition in vivo at 0.1 mg/kg [19]: 50%; Activity [21]: Active; Activity [22]: Non-toxic |
| CC[C@H](C)[C@H]1C(=O)N2CCC[C@H]2C(=O)O[C@H](C(C)(C)C)C[C@@H](C)C[C@H](O)[C@H](C)C2=N[C@@H](CCC(=O)N[C@@H](Cc3ccc(OC)cc3)C(=O)N(C)[C@@H](C)C(=O)N1C)CS2 [APRATOXIN S4] | Stable | 10.07% | 39.55% | 73.85% | Active | 6.02% | < 5 min | 87.1% | Stable | 0.32 nM | 32.2% | > 1440 min | 87.05% | 70.8% | 87.2% | 10% | 9.58% | 1.43 nM | > 1440 min | 55.25% |  |
| CC[C@H](C)[C@H]1C(=O)N2CCC[C@H]2C(=O)O[C@H](C(C)(C)C)C[C@@H](C)C[C@H](O)CC2=N[C@@H](CCC(=O)N[C@@H](Cc3ccc(OC)cc3)C(=O)N(C)[C@@H](C)C(=O)N1C)CS2 | Stable | 52.4% | 54.95% | 54.8% | Active | 4.3% | < 5 min | 54.5% | Stable | 0.3 nM | 18.7% | > 1440 min | 66.6% | 60.5% | 76.55% | 5.41% | 6.1% | 1.25 nM | > 1440 min | 53.85% |  |
| CC[C@H](C)[C@H]1C(=O)N2CCC[C@H]2C(=O)O[C@H](C(C)(C)C)C[C@@H](C)C[C@H](O)[C@H](C)C2=N[C@H](CCC(=O)N[C@@H](Cc3ccc(OC)cc3)C(=O)N(C)[C@@H](C)C(=O)N1C)CS2 | Stable | 3.55% | 51.4% | 56.05% | Active | 5.63% | < 5 min | 48.45% | Stable | 0.12 nM | 17.8% | > 1440 min | 83.1% | 71.4% | 45.25% | 6.06% | 3.73% | 0.69 nM | > 1440 min | 56.25% |  |
